The source of these data is article PMC8204304 (ACS Infectious Diseases, 2021).

The test system of one assay is NF54. Description: 72 h [3H]hypoxanthine incorporation assay, NF54. The assay is classed as cell-based. The following applies: Plasmodium falciparum. An outline of the steps: (§1)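 Asexual Pf strains were tested in a modified [3H]-hypoxanthine incorporation assay. Drug-resistant laboratory strains were compared with the drug-sensitive NF54 strain. IC50s came from linear interpolation.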

Assay [1] relates to Dd2. Description: 72 h [3H]hypoxanthine incorporation assay, Dd2. The assay is classed as cell-based. The following applies: Plasmodium falciparum.
For another assay, the system named is K1. Description: 72 h [3H]hypoxanthine incorporation assay, K1. It is filed as cell-based. The following applies: Plasmodium falciparum. In a few lines:
as §1

The next assay has as its system 7G8. Description: 72 h [3H]hypoxanthine incorporation assay, 7G8. It is filed as cell-based. The following applies: Plasmodium falciparum. In a few lines: as §1
The next assay has as its system TM90C2b. Description: 72 h [3H]hypoxanthine incorporation assay, TM90C2b. The assay is classed as cell-based. The following applies: Plasmodium falciparum. An outline of the steps:
as §1

The test system of a further assay is Cam3.I. Description: 72 h [3H]hypoxanthine incorporation assay, Cam3.I. The assay is classed as cell-based. The following applies: Plasmodium falciparum. An outline of the steps:
as §1

In assay [2] the test system is Dd2. The following applies: read-out: Dd2 IC50; cited from earlier work.
Another assay relates to Pf parasites. Description: Minimum inoculum resistance. The assay is classed as cell-based, Plasmodium falciparum. In a few lines:
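Pf cultures were selected at constant pressure of 3 × IC50 in two groups. The lower-inoculum group used 24 wells. The higher group started at 2 × 10^7 parasites in triplicate, covering 2 × 10^7 to 6 × 10^7. Wells were monitored for day of recrudescence. MIR = total inoculum divided by the number of recrudescent wells. A DHODH inhibitor served as positive control. Resistant clones were whole-genome sequenced.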

Read-outs that look alike come from different tables or passages of the source.

One may read the IC50 as the concentration at which inhibition is half-maximal.

As for `CCN(CC)CCCC(C)Nc1ccnc2cc(Cl)ccc12` (stereo not shown) [chloroquine], the 50% inhibitory concentration (IC50) was 0.008 µM with NF54; 0.157 µM with Dd2 [1]; 0.202 µM in the assay with K1; 0.079 µM with 7G8; 0.135 µM with TM90C2b; 0.18 µM in the assay with Cam3.I.
Regarding `C[C@H]1[C@H](OC(=O)CCC(=O)O)O[C@@H]2O[C@@]3(C)CC[C@H]4[C@H](C)CC[C@@H]1[C@@]24OO3` [artesunate], the IC50 in the assay on NF54 came to 0.004 µM; in the assay on Dd2 [1], 0.006 µM; in the assay with K1, 0.002 µM; with 7G8 it was 0.002 µM; in the assay on TM90C2b it was 0.005 µM; with Cam3.I, 0.011 µM.
As for `O=C(NC1Cc2ccccc2C1)c1nccnc1NC(=O)N1CCCCC1` [N-(2,3-dihydro-1H-inden-2-yl)-3-(piperidine-1-carboxamido)pyrazine-2-carboxamide], the half-maximal inhibitory concentration (IC50) with Dd2 [2] was 0.063 µM.
In the case of `Cc1cc(Nc2ccc(S(F)(F)(F)(F)F)cc2)n2nc(C(C)(F)F)nc2n1` [DSM265], the “minimum inoculum resistance (MIR)” value in the assay with Pf parasites (selection pressure 3 × IC50, parasites) is recorded as 2 × 10^7. The day of recrudescence entry with Pf parasites (starting inoculum 2 × 10^5 parasites, 24 replicates) was “never recrudesced”; in the assay with Pf parasites (starting inoculum 2 × 10^7 parasites, triplicate) it was 25 days.
